The list is not random: actives were taken first. Their share in the collection is about 12%.
Cl transport mod: KCC2 cotransporter modulators, thallium flux, primary screen, cell-based, HEK293 KCC2, FluoZin-2 fluorescence, MLSMR; Solute carrier family 12 member 5 (Homo sapiens), Q9H2X9; KCC2 cells, thallium flux FluoZin-2 fluorescence; B-score of Tl+ flux slope (higher = more flux/activation; lower = inhibition) at 10 µM; hit rate 2.2% among 190,000; AID 1456, 2008;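 active = thallium flux slope and its plate-corrected score both differing from the plate sample mean at a set confidence after two filtering rounds, in either direction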;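 also: slope of fluorescence scaled to starting intensity during 10 to 20 s after thallium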
Target sequence (Q9H2X9 whole entry, looked up): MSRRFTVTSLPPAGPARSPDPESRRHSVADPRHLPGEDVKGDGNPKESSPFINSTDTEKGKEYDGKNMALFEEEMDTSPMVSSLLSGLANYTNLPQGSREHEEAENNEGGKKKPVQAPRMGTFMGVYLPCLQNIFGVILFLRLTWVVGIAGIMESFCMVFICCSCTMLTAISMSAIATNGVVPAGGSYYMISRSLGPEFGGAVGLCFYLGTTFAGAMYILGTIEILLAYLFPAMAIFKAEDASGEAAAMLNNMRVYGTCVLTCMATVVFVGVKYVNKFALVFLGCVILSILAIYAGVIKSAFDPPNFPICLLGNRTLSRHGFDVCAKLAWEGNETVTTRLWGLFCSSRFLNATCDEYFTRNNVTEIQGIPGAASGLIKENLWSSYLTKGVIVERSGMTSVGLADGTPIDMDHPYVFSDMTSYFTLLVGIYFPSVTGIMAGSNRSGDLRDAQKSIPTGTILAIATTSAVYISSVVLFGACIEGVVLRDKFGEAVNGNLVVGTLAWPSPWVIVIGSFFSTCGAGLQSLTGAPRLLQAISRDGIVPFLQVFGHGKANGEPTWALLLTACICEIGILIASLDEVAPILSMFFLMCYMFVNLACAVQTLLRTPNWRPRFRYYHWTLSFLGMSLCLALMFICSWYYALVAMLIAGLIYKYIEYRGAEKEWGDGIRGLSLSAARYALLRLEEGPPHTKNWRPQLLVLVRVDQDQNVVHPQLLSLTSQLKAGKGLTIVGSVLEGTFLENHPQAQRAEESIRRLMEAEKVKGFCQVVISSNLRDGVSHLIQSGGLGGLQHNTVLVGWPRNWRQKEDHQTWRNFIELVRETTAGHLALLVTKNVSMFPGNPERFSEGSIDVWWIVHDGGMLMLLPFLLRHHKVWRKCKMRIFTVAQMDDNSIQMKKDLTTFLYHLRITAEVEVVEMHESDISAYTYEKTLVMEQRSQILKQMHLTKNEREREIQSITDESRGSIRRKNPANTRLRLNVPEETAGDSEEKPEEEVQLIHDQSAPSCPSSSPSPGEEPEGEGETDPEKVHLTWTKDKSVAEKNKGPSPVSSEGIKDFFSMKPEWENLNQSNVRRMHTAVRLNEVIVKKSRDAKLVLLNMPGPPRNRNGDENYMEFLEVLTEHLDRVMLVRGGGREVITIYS
Diaph act CS: compounds boosting diaphorase resazurin reduction – biochemical, uHTS, resorufin fluorescence, counter-screen for diaphorase-coupled primary assays, primary screen; AID 1229, 2008; hit rate 0.005% among 190,000; activation factor at 20 µM; Diaphorase/resazurin coupled assay, 16 min; active compounds read high; 1 = vehicle wells, 0 = NADH-free wells;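 active = diaphorase activity raised at least twofold by the compound at 20 µM; inactive = activation factor below 2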
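Material: purified diaphorase enzyme from Clostridium kluyveri / Medium: HEPES pH 7.4 buffer with MgCl2 and Tween 20 / Schedule: enzyme reaction of 16 min at room temperature / Measured by: resorufin fluorescence, excitation 544 nm, emission 590 nm / Evaluation: rise in resorufin formation, marking diaphorase activation or chemical reduction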
WT yeast gro inh: growth inhibition of WT strain, primary screen, mitochondrial fusion inhibitor project, WT and mutant strains, chemical genetic; mitochondrial fusion phenotypic screen; inhibition, % at 10 µM; hit rate 2.1% among 190,000; AID 1362, 2008; in the data active = inhibition above about 58%; tested in S. cerevisiae
Diaph inh CS: diaphorase inhibitors and chemical oxidizers, primary screen, counter-screen for diaphorase-coupled primary assays, biochemical, uHTS, resorufin fluorescence; diaphorase resazurin-to-resorufin fluorescence, NADH, 16 min; bacterial (C. kluyveri) enzyme, not human; inhibition, % at 20 µM; hit rate 0.69% among 190,000; AID 1217, 2008;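 active = primary screen inhibition at 20 µM above a set limit, cut at about 50% in these data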
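controls = No-NADH positive control and DMSO neutral control | system = Clostridium kluyveri diaphorase enzyme | timing = reaction incubation of 16 min at room temperature | signal = resorufin fluorescence 544/590 nm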
Lmaj promast: Leishmania major promastigote growth inhibition, primary screen | Leishmania major promastigotes, resazurin fluorescence viability | inhibition, % at 10 µM | hit rate 9% among 200,000 | AID 1063, 2008; in the data active = inhibition above about 50%;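 also: promastigotes grown with compound for 44 hours at 28 °C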
ROMK mod: ROMK potassium channel modulators, primary screen, cell-based, thallium flux, MLSMR library; ATP-sensitive inward rectifier potassium channel 1 (Homo sapiens), P48048; Tet-inducible ROMK, thallium flux fluorescence; actives lie on both sides; B-score at 10 µM; hit rate 2% among 130,000;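 active = signal ratio slope over the read window, or its plate-corrected B-score, at least 3 SD from the plate mean, either direction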;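 also: B-score of the F/F0 ratio slope over 7 to 12 s after thallium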
KCC2 sec1: KCC2 modulators in sodium-free buffer, confirmation, cell-based, HEK293 KCC2, thallium flux, secondary assay; shares compounds with Cl transport mod; FluoZin2 fluorescence; active compounds read high; normalised thallium flux (F/F0 slope) at 10 µM; hit rate 15% among 3,700; AID 1713, 2009;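 active = thallium flux slope above the same plate's solvent-only control mean plus 3 SD; inconclusive = the two replicate wells disagree; inactive = no significant difference from solvent-only control wells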
KCC2 bumet counter: thallium flux persisting under bumetanide in KCC2 cells, confirmation, counter-screen for KCC2 modulator project, cell-based, HEK293 KCC2, FluoZin2, secondary assay 3; HEK293-KCC2 + bumetanide/ouabain; active compounds read high; AID 1714, 2009; shares compounds with Cl transport mod; hit rate 49% among 3,700; normalized thallium flux at 10 µM;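 active = thallium entry rate above the same plate's blocked-transporter control wells by more than 3 SD; inconclusive = the two repeat wells disagree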;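 also: raw slope of fluorescence over initial fluorescence between 10 and 20 s after thallium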
KCC2 sec2: KCC2 modulators without ouabain present, confirmation, cell-based, HEK293 KCC2, thallium flux, FluoZin2, secondary assay 2; normalized thallium flux at 10 µM; thallium flux FluoZin2 fluorescence; actives lie on both sides; F/F0 rise rate, 10–20 s post-thallium; shares compounds with Cl transport mod; hit rate 23% among 3,700;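 active = thallium flux slope more than 3 SD above or below the plate's solvent-only control mean, mostly below; inconclusive = the two repeat wells disagreed; inactive = no significant shift from solvent-only controls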
HEK counter1: thallium flux modulation in parental HEK cells, confirmation, counter-screen for KCC2 modulator project, cell-based, counterscreen 1 | HEK293 parental cells, thallium flux FluoZin2, ouabain; baseline-ratio fluorescence slope, 10–20 s after thallium | shares compounds with Cl transport mod | thallium flux rate (normalised fluorescence) at 10 µM | AID 1716, 2009 | hit rate 46% among 3,700;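 active = thallium flux rate significantly above the same plate's solvent-only control wells, beyond their mean plus 3 SD; inconclusive = the two replicate wells gave conflicting results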
KCC2 retest ouab: KCC2 inhibitors and activators, ouabain retest, confirmation, HEK-KCC2 cells; shares compounds with Cl transport mod; HEK293-KCC2, thallium flux FluoZin2 fluorescence; bidirectional: low = inhibitor, high = activator; raw Tl+ flux slope (below DMSO = inhibition, above = activation) at 10 µM; hit rate 48% among 3,700; AID 1717, 2009;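 active = thallium flux slope beyond 3 SD from same-plate DMSO control mean in most replicates, usually higher, sometimes lower; inconclusive = repeat tests gave conflicting results; inactive = no significant difference from controls in most replicates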;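 also: slope of initial-normalized fluorescence between seconds 10 and 20 after thallium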
HEK293 Tl flux2: native HEK Tl+ uptake effects, second counter-screen – HEK cells, counterscreen 2, counter-screen for KCC2 modulator project, confirmation; shares compounds with Cl transport mod; HEK293 parental, thallium flux FluoZin-2 fluorescence slope; thallium flux slope at 10 µM; hit rate 33% among 3,700; AID 1718, 2009;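 active = thallium flux slope above the same plate's solvent-control mean plus 3 SD in both duplicate wells; inconclusive = duplicate wells that disagreed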;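 also: run without ouabain in cells lacking the KCC2 cotransporter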
Each line names hits and unclear results; the compound was inactive in the other large screens (follow-up assays come after a bar, where shown).

CC1CC(C)(C)NC(=S)N1CCC(=O)N1CCN(c2ccccc2)CC1 (centres undefined)	none (no result: Cl transport mod)
Cc1cc([N+](=O)[O-])nn1CCCC(=O)Nc1sc2c(c1C(N)=O)CCCC2	none
Cn1c(=O)c2c(nc(Br)n2Cc2nnc(N)s2)n(C)c1=O	none (no result: Diaph act CS, WT yeast gro inh, Diaph inh CS, Lmaj promast, ROMK mod)
O=C(Nc1nc2c(s1)CN(Cc1ccccc1)CC2)c1cccc(S(=O)(=O)N2CCc3ccccc32)c1	Cl transport mod 3.42, Lmaj promast 61.8 (no result: ROMK mod) | KCC2 sec1 0.00453 | KCC2 bumet counter 0.0015 | KCC2 sec2 0.0207 | HEK counter1 0.00509 | KCC2 retest ouab 0.0126 | HEK293 Tl flux2 0.00789
O=C(Nc1ccccc1Cl)N(Cc1nc2ccccc2c(=O)[nH]1)Cc1cccs1	none
O=C(c1ccc2c(=O)n(C3CCCC3)c(=S)[nH]c2c1)N1CCCCCC1	Cl transport mod 5.32, WT yeast gro inh 96.1 | KCC2 sec1 inactive | KCC2 bumet counter 0.0247 | KCC2 sec2 inactive | HEK counter1 0.0101 | KCC2 retest ouab inactive | HEK293 Tl flux2 0.0128
CCN(CC)c1c([N+](=O)[O-])c(=O)n(CC)c2ccccc12	Cl transport mod -4.6 (no result: Diaph act CS, WT yeast gro inh, Diaph inh CS, Lmaj promast, ROMK mod) | KCC2 sec1 inactive | KCC2 bumet counter 0.0031 | KCC2 sec2 inactive | HEK counter1 0.0045 | KCC2 retest ouab 0.017 | HEK293 Tl flux2 0.0076
O=C(NC1CCCCC1)C1CCN(S(=O)(=O)c2cccs2)CC1	none (no result: Cl transport mod)
Cc1ccc(NC(=S)NC2CCCCC2)cc1S(=O)(=O)N(C)C	none
Oc1c(N=NC(=S)Nc2ccccc2F)c2ccccc2n1Cc1ccccc1	Cl transport mod 20.6, Lmaj promast 95.6 | KCC2 sec1 inconclusive | KCC2 bumet counter 0.046 | KCC2 sec2 inactive | HEK counter1 inconclusive | KCC2 retest ouab 0.0298 | HEK293 Tl flux2 inconclusive
c1ccc(CSc2nnc(-c3ccco3)n2Cc2ccco2)cc1	none (no result: Cl transport mod) | KCC2 sec1 inactive | KCC2 bumet counter inconclusive | KCC2 sec2 0.026 | HEK counter1 0.0051 | KCC2 retest ouab 0.014 | HEK293 Tl flux2 0.0086
Cc1ccc(Cn2c(SCCN3CCCCC3)nc3c2c(=O)[nH]c(=O)n3C)cc1	none (no result: ROMK mod)
CC(CCc1ccccc1)NC(=O)CN1C(=O)NC2(CCCCC2)C1=O (centres undefined)	none
O=c1oc2cc(OCc3ccc([N+](=O)[O-])cc3)ccc2c2c1CCCC2	none (no result: Cl transport mod, ROMK mod)
CCC(C)NC(=O)c1ccc(-n2c(=S)[nH]c3ccccc3c2=O)cc1 (centres undefined)	none
CN1C(=O)CC(C(=O)O)SC1=Nc1cc(Cl)cc(Cl)c1 (centres undefined)	none
NC(=O)C1=C[C@H](c2ccc(C(F)(F)F)cc2)C[C@H](OCCCCO)O1	none (no result: ROMK mod)
COc1ccc(C(c2nnnn2Cc2cccs2)N2CCN(c3ccccc3F)CC2)cc1 (centres undefined)	Cl transport mod -4.1 (no result: ROMK mod) | KCC2 sec1 inactive | KCC2 bumet counter inconclusive | KCC2 sec2 inconclusive | HEK counter1 inactive | KCC2 retest ouab 0.018 | HEK293 Tl flux2 inactive
O=[N+]([O-])c1ccc(CSc2nnc(SCc3ccccc3)s2)cc1	Cl transport mod -5.4 (no result: ROMK mod) | KCC2 sec1 inactive | KCC2 bumet counter inactive | KCC2 sec2 0.024 | HEK counter1 inactive | KCC2 retest ouab 0.014 | HEK293 Tl flux2 inactive
CCCCC(=O)Nc1ccc(NC(=S)NC(=O)c2ccco2)cc1OC	Cl transport mod 13 (no result: Diaph act CS, WT yeast gro inh, Diaph inh CS, Lmaj promast, ROMK mod) | KCC2 sec1 0.022 | KCC2 bumet counter 0.047 | KCC2 sec2 inconclusive | HEK counter1 0.02 | KCC2 retest ouab 0.026 | HEK293 Tl flux2 0.022
O=C(/C=C/c1ccc([N+](=O)[O-])cc1)NCc1ccccn1	none
Cc1ccc(S(=O)(=O)N2CCC(=O)N(C(CO)Cc3ccccc3)CC2)cc1 (centres undefined)	none
COc1ccc(C)cc1NC(=O)CN(C)S(=O)(=O)c1cnc[nH]1	none (no result: Cl transport mod) | KCC2 sec1 inactive | KCC2 bumet counter inactive | KCC2 sec2 inactive | HEK counter1 inactive | KCC2 retest ouab inactive | HEK293 Tl flux2 inconclusive
COc1ccc(CCCC(=O)NC2CCCCC2)cc1	none (no result: WT yeast gro inh, ROMK mod)
Cc1oc(-c2ccc(Cl)cc2)nc1CS(=O)CC(=O)NCc1cccs1 (centres undefined)	Cl transport mod -3.6 (no result: ROMK mod) | KCC2 sec1 inactive | KCC2 bumet counter inactive | KCC2 sec2 inactive | HEK counter1 inactive | KCC2 retest ouab inactive | HEK293 Tl flux2 inactive
Fc1c(F)c(F)c(/C=N/NC(=S)Nc2cccnc2)c(F)c1F	Cl transport mod 19 | KCC2 sec1 inactive | KCC2 bumet counter 0.03 | KCC2 sec2 inactive | HEK counter1 0.015 | KCC2 retest ouab inconclusive | HEK293 Tl flux2 inconclusive
Cc1ccc(N2C(=O)CC(N(CCc3ccccc3)C(=S)Nc3ccc(N(C)C)cc3)C2=O)cc1 (centres undefined)	none (no result: ROMK mod)
Cc1[nH]nc2c1C(c1ccc(F)cc1)C1=C(CC(C)(C)CC1=O)N2 (centres undefined)	none
O=C(Nn1c(O)c(C=C2N=c3ccccc3=N2)sc1=S)c1ccccc1	Cl transport mod -3.5 (no result: ROMK mod) | KCC2 sec1 inactive | KCC2 bumet counter inactive | KCC2 sec2 0.022 | HEK counter1 inactive | KCC2 retest ouab 0.013 | HEK293 Tl flux2 inactive
O=C(OCCN=C1NS(=O)(=O)c2ccccc21)c1ccco1	none
N=C1S/C(=C\c2ccc(-c3cccc(Cl)c3)o2)C(=O)N1c1nccs1	Cl transport mod 6.6, Lmaj promast 99 (no result: ROMK mod) | KCC2 sec1 inactive | KCC2 bumet counter 0.0089 | KCC2 sec2 inactive | HEK counter1 0.015 | KCC2 retest ouab inactive | HEK293 Tl flux2 0.017

Compound activity deposited in PubChem by several laboratories.
